Screening results: PubChem, Sanford-Burnham Center for Chemical Genomics
SENP8 block-1: human SENP8 protease inhibitors, primary screen, biochemical, fluorescence, Nedd8 protein substrate, uHTS. recombinant SENP8. inhibition, % at 20 µM. actives 0.64% (n = 360,000); in the data active = inhibition mostly above about 40%, no sharp cut-off; inactive = mostly below about 27%
SENP7 inh: SENP7 protease inhibitors, primary screen, biochemical, luminescence, uHTS. recombinant SENP7, Z-RLRGG-aminoluciferin luminescence, 40 min. actives 1.5% (n = 330,000). inhibition, % at 5 µM;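 active = inhibition above about 50% at the single test dose, limit read from the data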;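 also: plate controls were DMSO with enzyme for no effect and no enzyme buffer wells for full effect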
Target sequence (Q9BQF6 706-1050 limits assumed): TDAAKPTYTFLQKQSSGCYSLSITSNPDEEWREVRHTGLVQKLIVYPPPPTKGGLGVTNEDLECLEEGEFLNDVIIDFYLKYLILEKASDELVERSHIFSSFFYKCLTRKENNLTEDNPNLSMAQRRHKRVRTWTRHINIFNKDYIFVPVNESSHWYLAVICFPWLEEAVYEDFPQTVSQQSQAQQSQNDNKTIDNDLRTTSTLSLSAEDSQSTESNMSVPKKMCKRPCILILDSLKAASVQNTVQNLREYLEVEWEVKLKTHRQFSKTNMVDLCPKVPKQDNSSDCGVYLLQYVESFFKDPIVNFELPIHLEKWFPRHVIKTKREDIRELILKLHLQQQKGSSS
SENP1 inh: human SENP1 catalytic domain inhibitors, primary screen, biochemical, FRET, uHTS. recombinant SENP1 catalytic domain, CyPet-SUMO1-YPet FRET cleavage. AID 624204, 2012. actives 0.21% (n = 360,000). inhibition, % at 10 µM;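 active = inhibition at least 30% at 10 µM, raw YFP signal under a set limit, fluorescence ratio 0.5 to 1.5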;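 also: 0% = enzyme with DMSO and 100% = no enzyme wells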
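Compound: 10 µM single point, 0.5% DMSO; Test system: hSENP1 catalytic domain, recombinant; Timing: 50 min reaction at room temperature; Technique: FRET, CFP and YFP emission; Control set: no-enzyme wells low, DMSO-plus-enzyme wells high control.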
SENP8 block-2: SENP8 protease inhibitors, primary screen, biochemical, luminescence | actives 1.2% (n = 330,000) | purified SENP8, Z-RLRGG-aminoluciferin cleavage | Sentrin-specific protease 8 (Homo sapiens), Q96LD8 | inhibition, % at 10 µM | AID 2540, 2010; in the data active = inhibition above about 50%
SENP6 block: SENP6 protease inhibitors, primary screen, biochemical, luminescence, uHTS. inhibition, % at 10 µM. AID 2599, 2010. Recombinant SENP6 catalytic domain, aminoluciferin luminescence. actives 1.8% (n = 330,000). Sentrin-specific protease 6 (Homo sapiens), Q9GZR1;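 active = inhibition above about 50% at the single tested dose, limit read from the data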;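 also: plate controls were DMSO wells with enzyme for no effect and DMSO wells lacking enzyme for full effect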
SENP8 confirm: SENP8 protease inhibitors, retest, confirmation, biochemical, luminescence, single concentration | shares compounds with SENP7 inh | Recombinant SENP8, Z-RLRGG-aminoluciferin luminescence, 60 min | inhibition, % at 12.5 µM | actives 40% (n = 6,200);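 active = mean inhibition across replicates above about 50%, limit read from the data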
SENP6 conf: SENP6 protease inhibitors, confirmation, biochemical, luminescence, single concentration. shares compounds with SENP7 inh. recombinant SENP6, Z-RLRGG-aminoluciferin luminescence. inhibition, % at 12.5 µM. actives 58% (n = 6,200)
SENP7 conf: SENP7 protease inhibitors, retest, confirmation, biochemical, luminescence, single concentration; shares compounds with SENP7 inh; recombinant SENP7, Z-RLRGG-aminoluciferin luminescence, 40 min; inhibition, % at 12.5 µM; actives 69% (n = 6,200); AID 488917, 2010
Casp3 select: caspase-3 protease inhibitors, confirmation, selectivity assay for SENP inhibitor project, biochemical, single concentration | shares compounds with SENP7 inh | purified caspase-3, Z-DEVD-aminoluciferin luminescence, 60 min | inhibition, % at 12.5 µM | actives 60% (n = 6,200);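 active = mean inhibition above about 50%, limit read from the data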;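 also: plate controls were enzyme with DMSO for no effect and wells without caspase-3 for full effect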
Target sequence (P42574 28-227 limits assumed): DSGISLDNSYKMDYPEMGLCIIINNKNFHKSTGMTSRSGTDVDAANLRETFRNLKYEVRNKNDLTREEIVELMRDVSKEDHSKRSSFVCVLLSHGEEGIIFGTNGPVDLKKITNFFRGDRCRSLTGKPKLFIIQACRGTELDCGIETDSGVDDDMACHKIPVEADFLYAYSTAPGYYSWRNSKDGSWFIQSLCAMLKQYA
SENP luc ctr: luminescence interference (SENP counter-screen). shares compounds with SENP7 inh. Pre-incubated SENP8/Z-RLRGG-aminoluciferin, luciferase luminescence interference. inhibition, % at 12.5 µM. actives 39% (n = 6,200). AID 488919;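 active = mean inhibition above about 50% when retested at one dose, limit read from the data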;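 also: plate controls were DMSO wells with completed reaction for no effect and substrate without enzyme for full effect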
* hit, by the source's call; x = no result given. Sampled rows, rich in hits. Any-hit rate of the full collection: about 2.5%.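 The calls were made as follows, unless noted: active = mean inhibition above about 50% in the one-dose retest (limit read from the data); inactive = the rest.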

SMILES | SENP8 block-1 | SENP7 inh | SENP1 inh | SENP8 block-2 | SENP6 block | SENP8 confirm | SENP6 conf | SENP7 conf | Casp3 select | SENP luc ctr
O=C(O)c1ccccc1C(=O)Nc1cccc([N+](=O)[O-])c1 | 23.1 | 2.1 | 2.9 | 2.9 | 9.9 | x | x | x | x | x
CCCCc1ccc(-c2ccc(Br)cc2O)nc1 | 28.0 | 67.6* | 0.6 | -5.1 | 12.1 | 9.5 | 9.8 | 10.9 | 25.0 | 3.9
O=C1CC(c2ccco2)CC(O)=C1C=Nc1cc(Cl)ccc1Cl (centres undefined) | -25.9 | 9.0 | 2.8 | 7.2 | -15.4 | x | x | x | x | x
O=C(Nc1cnc2ccccn2c1=O)c1ccc(Cl)cc1Cl | -140.1 | 68.7* | 1.1 | 6.6 | 66.1* | 56.7* | 59.4* | 75.7* | 82.4* | 22.2
COc1ccc(-c2cn3nc(C)c(C)nc3n2)cc1OC | -163.5 | 4.3 | -20.5 | 1.3 | 1.2 | x | x | x | x | x
CC(C)n1cnc2c(NCc3ccccc3)cc(N[C@H](C)CO)cc21 | -73.4 | 46.9 | -16.1 | 81.0* | -20.3 | 85.0* | 90.4* | 67.8* | 97.3* | -3.3
CCN(c1ccc(NC(=O)COC(=O)c2cccs2)cc1)C(C)C | 13.6 | 63.5* | 3.8 | 41.6 | 73.4* | 68.3* | 65.3* | 90.5* | 71.2* | 69.8*
Oc1ccc(-c2cnc3ccccc3n2)cc1 | -315.9 | 70.6* | -2.3 | 83.9* | 90.0* | 82.5* | 81.6* | 97.0* | 86.7* | 85.7*
Fc1cccc(-c2cc3nc4c(c(NCc5ccco5)n3n2)CCCC4)c1 | -281.2 | 1.2 | -4.7 | 69.8* | 85.1* | -0.2 | 13.7 | 19.1 | 30.7 | 46.1
CCOC(=O)C1(C)CCCN(C(=O)c2ccc(C)c(F)c2)C1 (centres undefined) | 17.2 | x | 2.1 | x | x | x | x | x | x | x
CCOC(=O)c1cnc(SCC(=O)c2ccc(C)cc2)nc1N | 13.4 | -2.8 | 3.3 | 2.0 | 12.3 | x | x | x | x | x
Nc1nc(-c2cc(-c3ccccc3)no2)cs1 | -6.9 | 96.0* | -1.9 | 94.6* | 96.4* | 96.6* | 97.3* | 102.0* | 95.0* | 83.3*
Cc1cc(C2=NNC(=NC3CC3)SC2)c(C)n1-c1c(C)n(C)n(-c2ccccc2)c1=O | 6.4 | -7.8 | -2.2 | -9.3 | 0.3 | x | x | x | x | x
Nc1ccc(S(=O)(=O)NN=Cc2ccccc2[N+](=O)[O-])cc1 | 10.4 | x | 0.5 | x | x | x | x | x | x | x
O=C(CNc1ccc2ccccc2c1)N/N=C/c1ccc(C(=O)O)cc1 | -203.2 | -0.5 | -15.3 | 2.7 | -9.8 | x | x | x | x | x
Cc1[nH]n(-c2ccc([N+](=O)[O-])cc2)c(=O)c1C=NCCN1CCN(C(=O)c2ccccc2)CC1 | 28.3 | 89.9* | 5.7 | 69.7* | 88.4* | 27.1 | 44.2 | 31.4 | 67.1* | 59.3*
COc1ccc(-n2c3nc4ccccc4nc3c3c(=N)oc(C)nc32)cc1 | -284.6 | 75.2* | -27.2 | 63.1* | 90.0* | 3.8 | 40.4 | 19.3 | -2.0 | -4.2
O=C1c2ccccc2C(=O)C1c1ccccn1 | 21.4 | 46.3 | 0.6 | 17.8 | 45.3 | x | x | x | x | x
COc1ccc2nc(N3CCC(C)CC3)c(C#N)cc2c1 | -325.8 | -4.6 | -15.1 | 11.0 | 72.5* | 5.8 | 6.5 | 8.9 | 4.2 | 5.3
O=c1cc(/C=C/c2ccccc2)oc2ccccc12 | -114.3 | 48.6 | 1.2 | 55.3* | 62.3* | -3.1 | 77.8* | 93.2* | 64.3* | 72.9*
Nc1nc(Nc2ccccc2)nc2ccccc12 | 17.6 | 97.4* | 3.4 | 91.4* | 93.8* | 97.2* | 97.8* | 102.6* | 96.8* | 96.5*
Cc1cc(O)c(/C=N/Nc2cccc(Cl)c2)c(=O)o1 | -105.6 | 19.5 | -6.5 | 66.2* | 69.9* | 71.0* | 71.4* | 89.2* | 86.7* | 55.8*
CCCC1=NN(c2ccc([N+](=O)[O-])cc2)C(=O)/C1=C/N(C)C | 21.1 | 98.9* | 0.6 | 94.5* | 97.9* | 94.9* | 95.4* | 101.2* | 96.4* | 96.0*
Cc1ccccc1-c1nc2sc(C)c(C)c2c(=O)o1 | 20.7 | 83.2* | 2.3 | 60.8* | 77.2* | 37.6 | 39.2 | 35.1 | 47.8 | 13.3
O=C(Nc1ccsc1C(=O)O)c1cccc(Oc2ccccc2)c1 | 14.6 | 27.8 | -0.3 | 90.7* | 93.1* | 94.9* | 95.6* | 98.7* | 78.8* | 95.0*
SMILES | SENP8 block-1 | SENP7 inh | SENP1 inh | SENP8 block-2 | SENP6 block | SENP8 confirm | SENP6 conf | SENP7 conf | Casp3 select | SENP luc ctr
O=C(COC(=O)c1cc(-c2cccs2)nn1-c1ccccc1)Nc1ccc(Cl)c([N+](=O)[O-])c1 | 33.5 | -7.1 | 3.4 | -4.8 | 1.3 | x | x | x | x | x
CCOC(=O)c1ccc(NC(=O)N2CCc3ccccc3C2)cc1 | -1.9 | 5.0 | 0.3 | 13.2 | 10.3 | x | x | x | x | x
Cn1c(NNC(=O)C2CCCCC2)cc(=O)n(C)c1=O | 5.5 | 0.3 | -74.7 | 2.5 | 9.6 | x | x | x | x | x
CC(C)Sc1ncc(S(=O)(=O)c2ccccc2)c(=O)[nH]1 | 10.1 | -5.2 | 1.6 | -9.3 | -2.9 | x | x | x | x | x
O=C(Nc1ccccc1F)n1ncc2cc(Cl)ccc21 | 19.4 | -2.4 | 0.9 | -10.1 | -2.5 | x | x | x | x | x
Cc1ccccc1-c1noc(-c2ccccc2C(=O)N2CCCC2)n1 | 14.0 | 1.3 | 1.3 | -1.1 | -1.4 | x | x | x | x | x
O=S(=O)(NC1=NCCCCC1)c1cc(F)ccc1F | -0.4 | -11.4 | 0.8 | -14.8 | -24.5 | x | x | x | x | x
O=C(Nc1ccsc1C(=O)O)c1cccc(C(F)(F)F)c1 | 7.2 | 42.8 | 2.7 | 68.8* | 74.8* | 82.1* | 82.2* | 92.0* | 80.0* | 82.6*
O=C(Nc1ccccc1Cl)c1cc2ccccc2o/c1=N\O | 13.5 | 81.1* | -0.3 | 14.5 | 55.7* | 1.0 | 6.5 | 81.3* | 55.8* | 32.4
